# Laboratory results: BindingDB's records for doi:10.1021/jm00027a001 (Telios Pharmaceuticals, 1994)
# *1 amine or outer side, *2 acyl side, *3 side chain or, on linkers, in order; H or OH if unused. Where a SMILES comes first, the peptide text is derived from it. Bridges are numbered along the chain shown (N, C = ends). X2 = N[C@H](C(=O)[*:1])C1(S[*:2])CCCCC1
# Key:
# [1] = target: Integrin alpha-IIb/beta-3 (Homo sapiens, UniProt P05106+P08514); assay: Binding affinity against integrin alpha 2b-beta 3 in enzyme linked immunosorbent assay (ELISA)
# Summary of the method: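 Purified human platelet αIIbβ3 (from outdated platelets, octyl glucoside extract) in TBS with 20 mM octyl glucoside, 2 mM MgCl2 and 2 mM CaCl2 binds to plate-coated human fibrinogen (10 µg/mL in TBS) with 10-fold serial peptide dilutions for 3 h at room temperature. Bound receptor is detected with rabbit anti-αIIbβ3, then HRP anti-rabbit IgG, with o-phenylenediamine/H2O2 at pH 5.0. IC50 is reported.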
# Integrin alpha-V/beta-5 = Integrin alpha-V/beta-5 (Homo sapiens, UniProt P06756+P18084); assay: Binding affinity against integrin alpha V-beta5 in enzyme linked immunosorbent assay (ELISA)
# Summary of the method: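 It is added to wells coated with human vitronectin in 0.1 M carbonate, pH 9.6, with 10-fold serial peptide dilutions for 3 h at room temperature. Detection uses rabbit anti-VnR, HRP anti-rabbit IgG and o-phenylenediamine/H2O2.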
# Integrin alpha-5/beta-1 = Integrin alpha-5/beta-1 (Homo sapiens, UniProt P05556+P08648); assay: Binding affinity against integrin alpha5-beta1 in enzyme linked immunosorbent assay (ELISA)
# Sequence of Integrin alpha-5/beta-1 (P05556 21-798 limits assumed): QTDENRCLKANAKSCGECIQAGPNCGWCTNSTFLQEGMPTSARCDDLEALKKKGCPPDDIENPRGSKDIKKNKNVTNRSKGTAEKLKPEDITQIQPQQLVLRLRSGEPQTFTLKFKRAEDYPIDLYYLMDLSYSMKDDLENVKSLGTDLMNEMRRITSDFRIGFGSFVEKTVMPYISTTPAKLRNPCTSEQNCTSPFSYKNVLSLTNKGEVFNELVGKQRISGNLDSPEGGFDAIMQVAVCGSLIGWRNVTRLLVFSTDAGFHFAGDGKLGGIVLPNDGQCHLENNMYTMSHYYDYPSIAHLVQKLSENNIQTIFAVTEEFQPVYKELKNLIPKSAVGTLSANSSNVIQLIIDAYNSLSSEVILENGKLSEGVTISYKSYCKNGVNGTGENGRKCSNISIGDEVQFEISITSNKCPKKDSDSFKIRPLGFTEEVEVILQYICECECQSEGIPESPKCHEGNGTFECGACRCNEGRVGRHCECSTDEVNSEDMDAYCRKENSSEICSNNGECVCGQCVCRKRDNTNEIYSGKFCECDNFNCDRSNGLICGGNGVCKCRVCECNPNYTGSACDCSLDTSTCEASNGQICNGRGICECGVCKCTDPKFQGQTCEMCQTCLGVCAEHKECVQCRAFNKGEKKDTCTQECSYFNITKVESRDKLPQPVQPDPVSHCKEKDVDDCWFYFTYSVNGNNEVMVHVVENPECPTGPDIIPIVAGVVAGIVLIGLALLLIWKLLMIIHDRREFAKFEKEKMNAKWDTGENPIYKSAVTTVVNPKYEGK
# Sequence of Integrin alpha-5/beta-1 (P08648 42-894 limits assumed): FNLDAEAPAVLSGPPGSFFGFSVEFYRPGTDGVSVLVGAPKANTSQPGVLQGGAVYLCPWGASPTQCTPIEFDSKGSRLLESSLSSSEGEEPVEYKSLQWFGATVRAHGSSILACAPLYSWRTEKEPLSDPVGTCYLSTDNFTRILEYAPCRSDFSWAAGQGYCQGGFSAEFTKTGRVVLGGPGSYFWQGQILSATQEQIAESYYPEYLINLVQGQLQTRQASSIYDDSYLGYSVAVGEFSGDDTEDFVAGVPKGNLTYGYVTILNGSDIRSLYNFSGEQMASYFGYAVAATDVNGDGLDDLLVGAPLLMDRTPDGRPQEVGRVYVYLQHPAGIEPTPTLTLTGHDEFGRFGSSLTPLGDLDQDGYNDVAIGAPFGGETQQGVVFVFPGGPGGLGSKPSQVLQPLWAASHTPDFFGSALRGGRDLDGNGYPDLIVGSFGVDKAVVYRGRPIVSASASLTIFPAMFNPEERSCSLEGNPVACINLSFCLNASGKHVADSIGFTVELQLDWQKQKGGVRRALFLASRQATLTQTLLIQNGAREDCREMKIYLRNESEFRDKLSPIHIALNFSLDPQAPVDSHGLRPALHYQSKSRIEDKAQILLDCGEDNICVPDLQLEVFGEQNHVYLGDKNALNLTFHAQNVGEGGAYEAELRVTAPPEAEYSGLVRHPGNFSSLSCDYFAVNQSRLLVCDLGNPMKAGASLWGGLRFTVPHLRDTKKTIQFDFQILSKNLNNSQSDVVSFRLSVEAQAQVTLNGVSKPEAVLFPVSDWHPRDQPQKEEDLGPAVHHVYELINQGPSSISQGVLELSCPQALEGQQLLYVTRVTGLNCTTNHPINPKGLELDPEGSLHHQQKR
# Sequence of Integrin alpha-5/beta-1 (P08648 895-1049 limits assumed): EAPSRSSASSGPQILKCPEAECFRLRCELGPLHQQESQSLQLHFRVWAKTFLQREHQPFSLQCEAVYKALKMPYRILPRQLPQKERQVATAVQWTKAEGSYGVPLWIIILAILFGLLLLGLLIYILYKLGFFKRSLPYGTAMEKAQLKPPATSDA
# Sequence of Integrin alpha-IIb/beta-3 (P05106 27-788 limits assumed): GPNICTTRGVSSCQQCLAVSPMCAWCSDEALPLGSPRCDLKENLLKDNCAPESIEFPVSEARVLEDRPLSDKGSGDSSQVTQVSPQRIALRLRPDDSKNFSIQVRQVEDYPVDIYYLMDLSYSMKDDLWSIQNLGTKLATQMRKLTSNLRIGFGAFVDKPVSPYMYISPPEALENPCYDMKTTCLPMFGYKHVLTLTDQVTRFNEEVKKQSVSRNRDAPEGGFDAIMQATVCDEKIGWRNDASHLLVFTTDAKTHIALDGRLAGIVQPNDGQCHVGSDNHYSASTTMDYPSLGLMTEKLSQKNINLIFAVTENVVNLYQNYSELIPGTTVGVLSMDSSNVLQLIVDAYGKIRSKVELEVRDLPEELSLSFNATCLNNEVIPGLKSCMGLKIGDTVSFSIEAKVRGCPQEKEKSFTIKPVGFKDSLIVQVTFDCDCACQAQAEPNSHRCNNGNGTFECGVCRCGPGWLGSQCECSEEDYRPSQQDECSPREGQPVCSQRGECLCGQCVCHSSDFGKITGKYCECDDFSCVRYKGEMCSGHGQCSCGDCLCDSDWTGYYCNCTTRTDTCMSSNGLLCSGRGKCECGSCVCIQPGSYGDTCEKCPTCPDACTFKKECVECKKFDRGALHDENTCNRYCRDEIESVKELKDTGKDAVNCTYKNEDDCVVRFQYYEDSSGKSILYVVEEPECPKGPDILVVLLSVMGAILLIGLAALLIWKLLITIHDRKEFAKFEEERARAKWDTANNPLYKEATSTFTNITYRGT
# Sequence of Integrin alpha-IIb/beta-3 (P08514 32-887 limits assumed): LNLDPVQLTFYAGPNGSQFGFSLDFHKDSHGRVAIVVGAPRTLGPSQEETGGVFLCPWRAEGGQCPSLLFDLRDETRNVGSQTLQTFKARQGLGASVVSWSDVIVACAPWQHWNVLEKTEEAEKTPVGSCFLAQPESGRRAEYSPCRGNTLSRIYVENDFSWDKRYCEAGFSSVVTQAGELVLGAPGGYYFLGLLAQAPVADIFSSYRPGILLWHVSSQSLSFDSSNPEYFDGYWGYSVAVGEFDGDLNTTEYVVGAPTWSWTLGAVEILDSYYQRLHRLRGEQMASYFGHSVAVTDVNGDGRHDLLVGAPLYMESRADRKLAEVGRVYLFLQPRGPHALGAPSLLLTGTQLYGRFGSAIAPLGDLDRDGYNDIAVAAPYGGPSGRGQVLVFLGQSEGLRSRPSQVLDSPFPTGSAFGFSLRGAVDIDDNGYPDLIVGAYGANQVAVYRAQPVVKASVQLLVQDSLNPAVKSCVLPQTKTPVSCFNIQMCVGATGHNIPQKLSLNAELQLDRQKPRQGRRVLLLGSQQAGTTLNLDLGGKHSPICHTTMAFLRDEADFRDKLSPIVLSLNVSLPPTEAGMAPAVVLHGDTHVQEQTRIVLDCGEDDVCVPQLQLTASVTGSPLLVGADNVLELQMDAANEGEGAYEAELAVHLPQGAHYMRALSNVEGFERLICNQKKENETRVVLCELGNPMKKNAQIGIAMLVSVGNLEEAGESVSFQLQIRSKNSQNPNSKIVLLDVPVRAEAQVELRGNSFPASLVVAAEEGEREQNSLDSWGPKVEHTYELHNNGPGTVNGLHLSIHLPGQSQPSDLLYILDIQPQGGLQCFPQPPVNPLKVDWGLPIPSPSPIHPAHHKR
# Sequence of Integrin alpha-IIb/beta-3 (P08514 891-1039 limits assumed): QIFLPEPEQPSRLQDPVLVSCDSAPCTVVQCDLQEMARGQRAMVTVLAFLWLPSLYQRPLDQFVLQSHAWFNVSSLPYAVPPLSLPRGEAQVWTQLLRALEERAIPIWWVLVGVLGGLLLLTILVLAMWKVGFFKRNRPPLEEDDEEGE
IC50 [1] [µM],IC50 (Integrin alpha-V/beta-5) [µM],IC50 (Integrin alpha-5/beta-1) [µM],Structure (SMILES)
4.7,4.7,–,COc1ccc(C[C@@H]2NC(=O)[C@H](CC(=O)O)NC(=O)CNC(=O)[C@H](CCCN=C(N)N)NC(=O)[C@H](Cc3c[nH]cn3)NC(=O)[C@H](CC(N)=O)NC(=O)[C@@H](N)CCC/N=C(/N)NC(=O)[C@@H](N)C3(CCCCC3)SSC[C@@H](C(=O)N[C@@H](CCCN=C(N)N)C(=O)O)NC(=O)[C@H](CCCN=C(N)N)NC2=O)cc1 [R(Pmc)-N-H-R-G-D-(Y-OMe)-R-C-R] (H-RNHRGDY(Me)RCR-OH; linker 1-9 via X2)
6.2,–,6.2,COc1ccc(C[C@@H]2NC(=O)[C@H](CC(=O)O)NC(=O)CNC(=O)[C@H](CCCN=C(N)N)NC(=O)[C@H](Cc3c[nH]cn3)NC(=O)[C@H](CCCN=C(N)N)NC(=O)[C@@H](N)CCC/N=C(/N)NC(=O)[C@@H](N)C3(CCCCC3)SSC[C@@H](C(=O)N[C@@H](CCCN=C(N)N)C(=O)O)NC(=O)[C@H](CCCN=C(N)N)NC2=O)cc1 [R(Pmc)-G-H-R-G-D-(Y-OMe)-R-C-R] (H-RRHRGDY(Me)RCR-OH; linker 1-9 via X2)
